Compound activity (PubChem BioAssay)
PMI act hi M6P = human PMI activators, high substrate, primary screen, biochemical, fluorescence intensity, near-saturating mannose 6-phosphate | coupled PMI enzyme assay, resazurin fluorescence, 20 min; stronger effect = higher value; 1 = untreated enzyme, 0 = substrate-free blank | 190,000 tested, 0.34% active | activation factor at 20 µM | AID 1216, 2008;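 active = activation factor of 2 or more at 20 µM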
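Material: human phosphomannose isomerase with PGI, G6PDH, diaphorase coupling enzymes / Reagent: Man-6-P substrate 1.0 mM / Dosing: single compound dose of 20 µM, 1% DMSO final / Incubation: enzyme reaction with compound 20 min at room temperature / Signal: resorufin fluorescence (Ex 544/Em 590 nm) from resazurin via diaphorase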
NCF1 inh = p47phox/p22phox peptide binding inhibitors, primary screen, biochemical, uHTS, NADPH oxidase regulatory subunit. AID 1274, 2008. fluorescence polarization, 2 h. Neutrophil cytosol factor 1 (Homo sapiens), P14598. inhibition, % at 24.7 µM. 220,000 tested, 0.53% active;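 active = inhibition above about 30%, limit read from the data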
Target sequence (P14598 whole entry, looked up): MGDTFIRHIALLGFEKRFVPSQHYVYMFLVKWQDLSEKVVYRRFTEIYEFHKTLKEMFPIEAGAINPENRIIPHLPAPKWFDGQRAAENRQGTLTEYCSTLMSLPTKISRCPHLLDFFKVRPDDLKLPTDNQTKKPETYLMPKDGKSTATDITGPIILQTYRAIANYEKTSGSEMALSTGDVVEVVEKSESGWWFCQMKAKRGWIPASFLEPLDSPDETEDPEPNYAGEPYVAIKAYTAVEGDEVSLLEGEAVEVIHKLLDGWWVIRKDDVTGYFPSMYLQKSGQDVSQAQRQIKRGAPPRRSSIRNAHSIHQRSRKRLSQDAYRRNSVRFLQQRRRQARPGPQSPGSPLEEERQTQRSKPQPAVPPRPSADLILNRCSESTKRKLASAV
PMI act = activators of human PMI, primary screen, biochemical, fluorescence intensity, near-Km mannose 6-phosphate; Mannose-6-phosphate isomerase (Homo sapiens), P34949; purified human PMI, coupled resazurin fluorescence, 20 min; stronger effect = higher value; 1 = vehicle control, 0 substrate-free wells; activation factor at 20 µM; 190,000 tested, 0.005% active; AID 1214, 2008;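 active = activation factor of 2 or more at 20 µM, relative to plate controls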
DTT redox prof = compounds producing H2O2 with reducing agent – biochemical, NIH compound library profiling, artefact control for MLSCN library redox annotation, primary screen; DTT-dependent redox cycling H2O2, phenol red/HRP absorbance; 100% = 100 µM peroxide control, 0% = buffer; 200,000 tested, 0.03% active; AID 878, 2007; activation, % at 10 µM;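 active = activation of at least 50% relative to the plate's high and low controls in the primary single-dose screen; inactive = activation below 50%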;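 note: compound incubated with DTT at 0.8 mM final as the reducing agent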
Diaph act CS = compounds boosting diaphorase resazurin reduction – biochemical, uHTS, resorufin fluorescence, counter-screen for diaphorase-coupled primary assays, primary screen; Diaphorase/resazurin coupled assay, 16 min; stronger effect = higher value; 1 = vehicle wells, 0 = NADH-free wells; activation factor at 20 µM; 190,000 tested, 0.005% active; AID 1229, 2008;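 active = diaphorase activity raised at least twofold by the compound at 20 µM; inactive = activation factor below 2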
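Assay system: bacterial diaphorase enzyme (C. kluyveri) / Input: enzyme 0.07 U/mL final / Medium: 50 mM HEPES pH 7.4 with 4.542 mM MgCl2, 0.005% Tween 20 / Doses: single compound dose of 20 µM, 1% DMSO final / Incubation: 16 min enzyme reaction, ambient temperature / Signal: fluorescence, excitation 544 nm and emission 590 nm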
Efa HMGR inh = inhibitors of E. faecalis class II HMGR, primary screen, biochemical, Enterococcus faecalis; purified E. faecalis HMGR, NADPH absorbance 340 nm kinetic; inhibition, % at 10 µM; 190,000 tested, 0.41% active; AID 1066, 2008;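 active = inhibition above a set limit, the median over all tested compounds plus 3 SD, cut at about 9.5% in these data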;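 note: enzyme runs in reverse so mevalonate oxidation gives rising NADPH absorbance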
Hits are given with their value; n = inactive; x = no result shown; + = active, no number. Shown are actives, neighbours in structure and some others; about 1.2% of the full set was active somewhere.

SMILES	PMI act hi M6P	NCF1 inh	PMI act	DTT redox prof	Diaph act CS	Efa HMGR inh
COc1ccc(Cl)cc1C(=O)C1CCCN(Cc2cnc(N3CCOCC3)s2)C1 (stereo not given)	n	47	n	n	n	n
CCC(=O)Nc1ccc(N2CCCCC2)cc1	n	n	n	n	n	n
Nc1cc(C(=O)O)c(N)c2c1C(=O)c1ccccc1C2=O	x	+	x	x	x	x
COc1ccc(NC(=O)c2oc3ccccc3c2NC(=O)C2CC2)cc1	n	n	n	n	n	10.8
CCOc1ccc(NS(=O)(=O)c2ccc3ncsc3c2)cc1	n	n	n	n	n	n
COc1ccc(N2C(=O)CS/C2=C\[N+](=O)[O-])cc1	n	n	n	n	n	15
CCOC(=O)CSc1nnc(NC(=O)c2cc([N+](=O)[O-])cc([N+](=O)[O-])c2)s1	n	36.0	n	n	n	n
COC(=O)CC1c2cc(OC)c(OC)cc2CC(=O)c2cc(OC)c(OC)cc21 (stereo not given)	2	n	n	n	n	n
Cc1ccccc1NC(=O)CCC(=O)OCC(=O)c1cccc([N+](=O)[O-])c1	n	32	n	n	n	n
CCOC(=O)Cn1c(=O)oc2cc(S(=O)(=O)NCCC(C)C)ccc21	n	n	n	n	n	n
O=S(=O)(c1ccc(-c2nnc(SCc3ccccc3)o2)cc1)N1CCCC1	n	42.1	n	n	n	n
CCN(CC)c1ccc(/C=C2\CCC(/C=C(\C#N)C(=O)Nc3ccccc3F)=C2N2CCOCC2)cc1	n	120	n	n	n	n
O=C(CSc1nc2ccccc2c(=O)n1-c1ccccc1)NCc1ccc2c(c1)OCO2	n	53	n	n	n	n
CN(C)c1nc(-c2cccs2)cc(C(F)(F)F)c1C#N	x	58	x	x	x	x
O=c1c2ccccc2nc(/C=C/c2ccc([N+](=O)[O-])o2)n1CCCO	n	35	n	n	n	n
O=C(Nc1ccc(Nc2ccncc2)cc1)c1ccc(Nc2ccnc3ccc([N+](=O)[O-])cc23)cc1[N+](=O)[O-]	x	71.4	x	x	x	x
Cc1c(Cl)cccc1NC(=O)COC(=O)c1c2c(nc3ccccc13)CCN(Cc1ccccc1)C2	n	n	n	n	n	n
O=C1CN(CC(=O)Nc2cccc(Cl)c2Cl)c2ccccc2N1	n	37	n	n	n	n
COCCCNC(=S)NCCCNc1nc2cc(C)cc(C)c2cc1C#N	2.5	n	n	n	n	n
COc1cccc(-c2noc(-c3ccc(Br)o3)n2)c1	n	n	n	n	n	n
CCOc1ccc(NC(=O)CN2CCN(CC(=O)Nc3ccc(Cl)c(C(F)(F)F)c3)CC2)cc1	n	n	n	n	n	n
COc1ccc(Cc2nc(C(=O)Nc3ccc(OC)cc3)cs2)cc1	n	n	n	n	n	n
Cn1nnc2cc(C(=O)Nc3ccc4ccccc4c3)ccc21	n	n	n	n	n	13
Nc1ccc2c(c1)C(=O)C(=O)c1ccccc1-2	n	n	n	n	n	n
CCc1cccc(N(C(=O)c2csnn2)C(C(=O)NC(C)(C)C)c2ccccn2)c1 (stereo not given)	x	n	x	n	x	n
SMILES	PMI act hi M6P	NCF1 inh	PMI act	DTT redox prof	Diaph act CS	Efa HMGR inh
O=c1c2ccccc2nc(/C=C/c2ccc([N+](=O)[O-])cc2)n1CCCO	n	n	n	n	n	n
Cc1ccc(S(=O)(=O)N2C(=O)CCC2C(=O)Nn2cnnc2)cc1 (stereo not given)	n	n	n	n	n	n
COc1ccc(OC)c(NC(=O)C2C3CCC(O3)C2C(=O)O)c1 (stereo not given)	n	53	n	n	n	n
CC(=O)N1CCc2cc(C(=O)CN3CCCCC3)ccc21	n	n	n	n	n	n
CC(C)c1ccccc1NC(=O)COC(=O)c1c2c(nc3ccccc13)CCN(Cc1ccccc1)C2	2.1	n	n	n	n	n
CC1(OC(=O)C2CCCC2)C(=O)C=C2C=C(c3ccsc3)N(CCCCO)C=C2C1=O (stereo not given)	x	30.2	x	x	x	x
CCOC(=O)C1=C(O)CSC1=Nc1ccc(Cl)cc1	n	+	n	n	n	n
Cn1nnc2cc(C(=O)NC3CC3)ccc21	n	n	n	n	n	n
COc1nc(Nc2ccc([N+](=O)[O-])cc2)nc(NC2CCCCC2)n1	n	n	n	n	n	n
NS(=O)(=O)c1ccc(NC(=O)COC(=O)C2CC(=O)N(Cc3ccccc3)C2)cc1 (stereo not given)	n	n	n	n	n	10.6
